# In ChEMBL document CHEMBL1133473, “Synthesis and antiviral activity of 4-benzyl pyridinone derivatives as potent and selective non-nucleoside human immunodeficiency virus type 1 reverse transcriptase inhibitors” (J Med Chem, 2000):
# “And” between values parts separate entries of the source, which are not always exact repeats. Equal entries are not always repeated.
# Experiments:
# [1] = test system: MT4; experiment: Cytotoxicity against MT-4 cells infected with HIV-1 IIIB strain; assay type: functional; settings: Homo sapiens
# [2] = Cytotoxicity against PBMC cells infected with HIV-2 D 194; assay type: functional; settings: Human immunodeficiency virus 2, PBMC
# [3] = test system: Human immunodeficiency virus 1; experiment: Inhibitory concentration against HIV-1 Bal/Mono; assay type: functional, organism-based
# Summary of the method: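 Macrophage-tropic HIV-1 Bal in monocyte-derived macrophages kept serum-free in AIM V medium with 100 U/mL GM-CSF. Virus output measured as supernatant particle-associated RT activity.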
# [4] = test system: Human immunodeficiency virus 1; experiment: Inhibitory concentration against HIV-1 AZTres.; assay type: functional, organism-based
# Summary of the method: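 AZT-resistant HIV-1 isolate A018 G910-6 tested in cell culture; virus production measured as RT activity of particles released into the culture supernatant.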
# [5] = test system: Human immunodeficiency virus 1; experiment: Tested for inhibitory concentration on HIV-I nevirapine resistant strain.; assay type: functional, organism-based
# Summary of the method: (§1)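 CEM-SS lymphocytic cells infected with 100 TCID50 of HIV-1 LAI, or of the nevirapine-resistant N119 strain carrying an RT codon 181 mutation. Virus adsorbed 30 min, unbound virus removed by two washes, then cells cultured 5 days with serial compound dilutions. Read-out: RT activity of particles released into the supernatant. IC50 from a computer median effect plot of dose-effect data.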
# [6] = test system: Human immunodeficiency virus 1; experiment: Selectivity index is the ratio of CC50 to IC50; assay type: functional
# [7] = test system: MT4; experiment: Cytotoxicity against MT-4 cells infected with HIV-1 AZTres; assay type: functional; settings: Homo sapiens
# [8] = Cytotoxicity against PBMC cells infected with HIV-1 IIIB strain; assay type: functional; settings: Human immunodeficiency virus 1, PBMC
# [9] = test system: Human immunodeficiency virus 1; experiment: Inhibitory concentration against HIV-1 IIIB strain; assay type: functional, organism-based
# Summary of the method: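 MT4 cells infected with HIV-1 IIIB; antiviral effect read as protection from virus-induced cytopathogenicity by MTT. Compounds taken from DMSO stock, diluted in culture medium.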
# [10] = test system: Human immunodeficiency virus 1; experiment: Tested for cytotoxic concentration on HIV-I nevirapine resistant strain.; assay type: functional
# Summary of the method: (§2)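 CEM-SS cells, uninfected, cultured 5 days with compound. Compounds were taken from a DMSO solution at 10^-2 M (10^-3 M or lower if insoluble), diluted 1:100 in medium, then serially diluted in medium.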
# [11] = test system: CEM-SS; experiment: Tested for inhibitory concentration on HIV-I Lai wild type in CEM-SS cell line; assay type: functional, cell-based; settings: Homo sapiens; summary of the method: as §1
# [12] = test system: Human immunodeficiency virus 1; experiment: (§3) Selectivity index is the ratio of CC50 to IC50 against HIV-1 nevirapine resistant strain; assay type: functional
# [13] = test system: CEM-SS; experiment: Tested for cytotoxic concentration on HIV-I Lai wild type in CEM-SS cell line; assay type: functional; settings: Homo sapiens; summary of the method: as §2
# [14] = Cytotoxicity against Macrophages infected with HIV-1 Bal/Mono; assay type: functional; settings: Human immunodeficiency virus 1
# [15] = target: Human immunodeficiency virus type 1 reverse transcriptase (Human immunodeficiency virus 1, UniProt Q72547); experiment: Tested for inhibitory concentration on HIV-1 Reverse transcriptase in the presence of poly(c)-oligo-(dG)
# Summary of the method: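 Recombinant HIV-1 RT purified from yeast, 20-50 nM. Reaction at 37 °C for 10 min in 50 mM Tris-HCl pH 8.0, 5 mM MgCl2, 4 mM DTT, 80 mM KCl, BSA, 0.48 A260 units/mL poly(C)-oligo(dG) (5:1), 2 µM dGTP plus [3H]dGTP. Stopped with cold 10% TCA plus 0.1 M pyrophosphate; precipitates filtered, scintillation counted. Compounds dissolved in DMSO.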
# [16] = Inhibitory concentration against HIV-2 D 194; assay type: functional
# Summary of the method: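 Cell-based antiviral assay against this HIV-2 isolate. Compounds were dissolved in DMSO as 10^-2 M stocks, or 10^-3 M or lower when insoluble, diluted 1% in culture medium, then serially diluted in medium. Virus production was read as reverse transcriptase activity of particles released into the culture supernatant. IC50 was taken from a median-effect plot of the dose-effect data.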
# [17] = as §3; assay type: functional
smiles,measurement,setting,value
CCc1c(C)nc(O)c(N)c1C(=O)c1cc(C)cc(C)c1,CC50,[1],> 10 µM
same,CC50,[2],> 10 µM
same,IC50,[3],0.017 µM
same,IC50,[4],0.025 µM
same,IC50,[5],1.3 µM
same,SI,[6],>1666
same,CC50,[7],> 10 µM
same,CC50,[8],> 10 µM
same,IC50,[9],0.085 µM and 0.02 µM
same,CC50,[10],> 10 µM
same,IC50,[11],0.006 µM
same,SI,[12],>7
same,CC50,[13],> 10 µM
same,CC50,[14],> 10 µM
same,IC50,[15],0.1 µM
same,IC50,[16],> 10 µM
CCc1c(C)[nH]c(=O)c(NC)c1Cc1cc(C)cc(C)c1,CC50,[1],> 10 µM
same,CC50,[2],> 10 µM
same,IC50,[3],0.72 µM
same,IC50,[4],0.076 µM
same,IC50,[5],1.7 µM
same,SI,[6],>333
same,CC50,[7],> 10 µM
same,CC50,[8],> 10 µM
same,CC50,[10],> 10 µM
same,IC50,[11],0.03 µM
same,SI,[12],>5.5 and >10
same,CC50,[13],> 10 µM
same,CC50,[14],> 10 µM
same,IC50,[16],> 10 µM
Cc1cc(C)cc(Sc2c(C)cnc(O)c2NC=O)c1,SI,[6],>15
same,IC50,[11],6.6 µM
CCOCn1c(Cc2cc(C)cc(C)c2)c(CC)c(=O)[nH]c1=O,SI,[6],130000
same,IC50,[11],0.0016 µM
same,CC50,[13],207 µM
CCc1c(C)nc(O)c(N)c1Cc1ccccc1,SI,[6],>136
same,IC50,[11],0.73 µM
same,CC50,[13],> 100 µM
CCc1c(C)nc(O)c(NC(=O)C(C)(C)C)c1C(C)(O)c1cc(C)cc(C)c1 (stereo not drawn),SI,[6],>8
same,IC50,[11],12 µM
same,CC50,[13],> 100 µM
CC(C)=CCN1Cc2cc(Cl)cc3[nH]c(=S)n(c23)C[C@@H]1C,IC50,[5],> 10 µM
same,CC50,[10],> 10 µM
CCc1cc(N)c(O)nc1C,SI,[6],>3
same,IC50,[11],30 µM
same,CC50,[13],> 100 µM
CCc1c(C)[nH]c(=O)c(NC(C)=O)c1Cc1cc(C)cc(C)c1,CC50,[1],> 10 µM
same,CC50,[2],> 10 µM
same,IC50,[3],0.2 µM
same,IC50,[4],0.44 µM
same,IC50,[5],> 10 µM
same,SI,[6],>100
same,CC50,[7],> 10 µM
same,CC50,[8],> 10 µM
same,CC50,[10],> 10 µM
same,IC50,[11],0.1 µM
same,CC50,[13],> 10 µM
same,CC50,[14],> 10 µM
same,IC50,[16],> 10 µM
CCc1c(C)nc(O)c(NC(=O)CN)c1Cc1cc(C)cc(C)c1,SI,[6],>5555
same,IC50,[11],0.018 µM
same,CC50,[13],> 100 µM
CCc1c(C)nc(OC)c(NC(=O)C(C)(C)C)c1C(OC(C)=O)c1cc(C)cc(C)c1 (stereo not drawn),SI,[6],>1
same,IC50,[11],10 µM
same,CC50,[13],> 10 µM
CCC(=O)Nc1c(Cc2cc(C)cc(C)c2)c(CC)c(C)[nH]c1=O,SI,[6],>2
same,IC50,[11],4.6 µM
same,CC50,[13],> 10 µM
CCc1c(C)nc(OC)c(NC(=O)C(C)(C)C)c1C(C)(O)c1cc(C)cc(C)c1 (stereo not drawn),IC50,[11],> 10 µM
same,CC50,[13],> 10 µM
CCc1c(C)nc(O)c(N)c1Cc1cc(C)cc(C)c1,CC50,[1],> 10 µM
same,CC50,[2],> 10 µM
same,IC50,[3],0.13 µM
same,IC50,[4],4.35 µM
same,IC50,[5],1 µM
same,SI,[6],>588
same,CC50,[7],> 10 µM
same,CC50,[8],> 10 µM
same,IC50,[9],0.31 µM
same,IC50,[9]; Human immunodeficiency virus 1,0.5 µM
same,CC50,[10],> 10 µM
same,IC50,[11],0.017 µM
same,CC50,[13],> 10 µM
same,CC50,[14],> 10 µM
same,SI,[17],> 10
same,IC50,[15],0.1 µM
same,IC50,[16],> 10 µM
CCc1c(C)nc(O)c(NCc2cc(C)c(C)cc2OC)c1Cc1cc(C)cc(C)c1,IC50,[11],1 µM
same,CC50,[13],> 1 µM
CCc1c(C)nc(OC)c2c1C(c1cc(C)cc(C)c1)OC(C(C)(C)C)=N2 (stereo not drawn),IC50,[11],> 10 µM
same,CC50,[13],> 10 µM
CCc1c(C)nc(O)c(NC(C)=O)c1Sc1cc(C)cc(C)c1,SI,[6],1600
same,IC50,[11],0.05 µM
